Laboratory results published in ChEMBL document CHEMBL2331531, “Synthesis and biological evaluation of urea derivatives as highly potent and selective rho kinase inhibitors” (J Med Chem, 2013).

How the values were obtained:
[1] = Inhibition of PKA (unknown origin) after 70 mins by luminescence assay; set-up: species or system Homo sapiens
[2] = molecular target: Rho-associated protein kinase 2 (Homo sapiens, UniProt O75116); assay: Inhibition of ROCK2 (unknown origin) after 4 hrs by HTRF assay
[3] = Aqueous solubility in potassium phosphate buffer at pH 5.5 after 24 hrs by HPLC analysis; type: physicochemical; settings: pH 5.5, 24 h
[4] = Oral bioavailability in Sprague-Dawley rat at 2 mg/kg by LC-MS/MS analysis; type: ADME, organism-based; settings: in vivo
[5] = Cmax in Sprague-Dawley rat at 1 mg/kg, iv by LC-MS/MS analysis; type: ADME, organism-based; set-up: dose 1 mg/kg, route intravenous; settings: in vivo
[6] = AUC in Sprague-Dawley rat at 1 mg/kg, iv by LC-MS/MS analysis; type: ADME, organism-based, Plasma; set-up: dose 1 mg/kg, route intravenous; settings: Sprague-Dawley, plasma
[7] = Half life in Sprague-Dawley rat at 1 mg/kg, iv by LC-MS/MS analysis; type: ADME, organism-based; set-up: dose 1 mg/kg, route intravenous; settings: in vivo
[8] = Volume of distribution in Sprague-Dawley rat at 1 mg/kg, iv by LC-MS/MS analysis; type: ADME, organism-based; set-up: dose 1 mg/kg, route intravenous; settings: in vivo
[9] = Clearance in Sprague-Dawley rat at 1 mg/kg, iv by LC-MS/MS analysis; type: ADME, organism-based; set-up: dose 1 mg/kg, route intravenous; settings: in vivo
[10] = molecular target: CYP3A4 (Homo sapiens, UniProt P08684); assay: Inhibition of CYP3A4 (unknown origin)-mediated midazolam hydroxylation to 1'-Hydroxymidazolam at 10 uM relative to control; type: ADME; settings: probe midazolam
[11] = molecular target: CYP2D6 (Homo sapiens, UniProt P10635); assay: Inhibition of CYP2D6 (unknown origin)-mediated bufuralol hydroxylation to 4'-Hydroxybufuralol at 10 uM relative to control; type: ADME; settings: probe bufuralol
[12] = molecular target: CYP2C9 (Homo sapiens, UniProt P11712); assay: Inhibition of CYP2C9 (unknown origin)-mediated tolbutamide hydroxylation to hydroxy tolbutamide at 10 uM relative to control; type: ADME; settings: probe tolbutamide
[13] = molecular target: T1, CYP1A2 (Homo sapiens, UniProt P05177); assay: Inhibition of CYP1A2 (unknown origin)-mediated phenaceten demethylation to acetaminophen at 10 uM relative to control; type: ADME; settings: probe phenacetin (printed: phenaceten)
T1 sequence (P05177 whole entry): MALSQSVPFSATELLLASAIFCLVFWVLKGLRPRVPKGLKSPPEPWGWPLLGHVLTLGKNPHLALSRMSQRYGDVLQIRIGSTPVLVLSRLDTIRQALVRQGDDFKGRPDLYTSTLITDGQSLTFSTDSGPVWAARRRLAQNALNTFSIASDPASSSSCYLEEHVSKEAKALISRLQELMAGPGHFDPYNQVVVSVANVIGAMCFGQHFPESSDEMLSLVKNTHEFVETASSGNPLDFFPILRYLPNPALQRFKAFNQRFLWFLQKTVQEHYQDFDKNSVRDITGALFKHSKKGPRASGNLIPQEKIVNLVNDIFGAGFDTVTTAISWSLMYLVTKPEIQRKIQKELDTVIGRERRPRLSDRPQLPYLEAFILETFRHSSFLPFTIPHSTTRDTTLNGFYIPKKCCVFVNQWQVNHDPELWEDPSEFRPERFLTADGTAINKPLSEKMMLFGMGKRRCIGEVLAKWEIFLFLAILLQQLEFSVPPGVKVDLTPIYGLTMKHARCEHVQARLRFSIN

[14] = molecular target: Rho-associated protein kinase 1 (Homo sapiens, UniProt Q13464); assay: Inhibition of ROCK1 (unknown origin) after 4 hrs by HTRF assay
[15] = molecular target: MAP kinase p38 (Homo sapiens, UniProt O15264+Q15759+Q16539+P53778); assay: Inhibition of p38 (unknown origin) using biotinylated Flag-ATF2 as substrate after 30 mins by HTRF assay; type: protein assay
[16] = molecular target: Mitogen-activated protein kinase 10 (Homo sapiens, UniProt P53779); assay: Inhibition of JNK3 alpha1 (unknown origin) using biotinylated Flag-ATF2 as substrate after 15 mins by HTRF assay
[17] = Half life in human liver microsomes; type: ADME, Microsome
[18] = Inhibition of ROCK-mediated myosin light chain bisphosphorylation in rat A7R5 cells after 1 hr by fluorescence assay in presence of L-alpha-lysophosphatidic acid; type: cell-based
Outline: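 A7r5 cells in 20% FBS DMEM, plated 5000/well overnight, serum-starved 4 h in 0.05% FBS DMEM; compound 13333 nM to 18 nM final for 1 h, then 10 μM LPA 10 min; fixed, permeabilized, anti-ppMLC plus IR800 secondary; infrared scan, ppMLC signal normalized to TO-PRO-3 nuclear signal. IC50 as mean of two or more experiments.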

Rho-associated protein kinase 1, sequence (Q13464 whole entry): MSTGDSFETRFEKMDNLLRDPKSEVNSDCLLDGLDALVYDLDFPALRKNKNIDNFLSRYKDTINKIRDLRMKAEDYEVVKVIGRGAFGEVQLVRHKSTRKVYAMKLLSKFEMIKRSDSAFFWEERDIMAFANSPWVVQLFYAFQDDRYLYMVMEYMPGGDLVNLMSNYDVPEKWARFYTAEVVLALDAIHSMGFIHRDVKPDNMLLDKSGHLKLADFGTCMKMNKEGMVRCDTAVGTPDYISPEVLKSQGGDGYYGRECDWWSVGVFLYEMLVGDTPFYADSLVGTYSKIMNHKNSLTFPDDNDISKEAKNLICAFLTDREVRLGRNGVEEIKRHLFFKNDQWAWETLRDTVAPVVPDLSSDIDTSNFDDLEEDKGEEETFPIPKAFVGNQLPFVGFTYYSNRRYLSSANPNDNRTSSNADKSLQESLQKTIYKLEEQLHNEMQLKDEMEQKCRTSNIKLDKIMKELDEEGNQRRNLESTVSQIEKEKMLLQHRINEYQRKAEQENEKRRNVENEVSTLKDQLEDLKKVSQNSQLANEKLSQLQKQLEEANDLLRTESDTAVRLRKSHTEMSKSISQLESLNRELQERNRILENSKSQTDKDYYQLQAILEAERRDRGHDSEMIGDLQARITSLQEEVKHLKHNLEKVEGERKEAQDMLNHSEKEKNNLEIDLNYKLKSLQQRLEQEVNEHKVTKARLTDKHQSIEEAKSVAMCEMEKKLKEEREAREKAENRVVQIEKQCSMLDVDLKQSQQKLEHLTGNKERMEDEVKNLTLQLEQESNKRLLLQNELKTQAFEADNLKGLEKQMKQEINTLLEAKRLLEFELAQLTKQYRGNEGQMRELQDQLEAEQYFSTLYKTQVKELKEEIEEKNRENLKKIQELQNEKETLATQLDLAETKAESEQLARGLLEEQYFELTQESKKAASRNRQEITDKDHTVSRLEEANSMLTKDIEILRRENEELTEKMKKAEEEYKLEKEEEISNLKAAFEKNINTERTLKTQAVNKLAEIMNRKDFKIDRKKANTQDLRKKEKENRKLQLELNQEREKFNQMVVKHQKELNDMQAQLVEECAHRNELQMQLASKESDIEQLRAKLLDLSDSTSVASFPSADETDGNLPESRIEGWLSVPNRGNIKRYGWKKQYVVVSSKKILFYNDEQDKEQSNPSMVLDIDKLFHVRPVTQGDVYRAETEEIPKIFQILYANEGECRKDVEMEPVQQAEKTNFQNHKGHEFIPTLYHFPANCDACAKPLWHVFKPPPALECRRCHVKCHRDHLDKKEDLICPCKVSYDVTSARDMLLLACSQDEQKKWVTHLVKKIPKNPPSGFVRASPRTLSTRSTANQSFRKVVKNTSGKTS
CYP3A4, sequence (P08684 whole entry): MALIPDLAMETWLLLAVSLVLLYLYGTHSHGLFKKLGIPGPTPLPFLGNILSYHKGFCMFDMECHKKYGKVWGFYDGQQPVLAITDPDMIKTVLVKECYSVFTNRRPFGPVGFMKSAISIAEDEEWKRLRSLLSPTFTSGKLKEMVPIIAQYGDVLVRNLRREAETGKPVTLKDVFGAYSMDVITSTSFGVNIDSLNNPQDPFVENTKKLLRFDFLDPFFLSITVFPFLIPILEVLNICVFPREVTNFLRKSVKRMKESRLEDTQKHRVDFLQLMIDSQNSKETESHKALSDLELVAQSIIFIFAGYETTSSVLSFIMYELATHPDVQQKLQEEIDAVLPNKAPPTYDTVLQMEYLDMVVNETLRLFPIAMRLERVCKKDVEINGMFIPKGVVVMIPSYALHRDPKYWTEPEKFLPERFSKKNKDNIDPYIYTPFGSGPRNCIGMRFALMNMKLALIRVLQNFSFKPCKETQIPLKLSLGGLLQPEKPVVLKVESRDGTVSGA
Rho-associated protein kinase 2, sequence (O75116 whole entry): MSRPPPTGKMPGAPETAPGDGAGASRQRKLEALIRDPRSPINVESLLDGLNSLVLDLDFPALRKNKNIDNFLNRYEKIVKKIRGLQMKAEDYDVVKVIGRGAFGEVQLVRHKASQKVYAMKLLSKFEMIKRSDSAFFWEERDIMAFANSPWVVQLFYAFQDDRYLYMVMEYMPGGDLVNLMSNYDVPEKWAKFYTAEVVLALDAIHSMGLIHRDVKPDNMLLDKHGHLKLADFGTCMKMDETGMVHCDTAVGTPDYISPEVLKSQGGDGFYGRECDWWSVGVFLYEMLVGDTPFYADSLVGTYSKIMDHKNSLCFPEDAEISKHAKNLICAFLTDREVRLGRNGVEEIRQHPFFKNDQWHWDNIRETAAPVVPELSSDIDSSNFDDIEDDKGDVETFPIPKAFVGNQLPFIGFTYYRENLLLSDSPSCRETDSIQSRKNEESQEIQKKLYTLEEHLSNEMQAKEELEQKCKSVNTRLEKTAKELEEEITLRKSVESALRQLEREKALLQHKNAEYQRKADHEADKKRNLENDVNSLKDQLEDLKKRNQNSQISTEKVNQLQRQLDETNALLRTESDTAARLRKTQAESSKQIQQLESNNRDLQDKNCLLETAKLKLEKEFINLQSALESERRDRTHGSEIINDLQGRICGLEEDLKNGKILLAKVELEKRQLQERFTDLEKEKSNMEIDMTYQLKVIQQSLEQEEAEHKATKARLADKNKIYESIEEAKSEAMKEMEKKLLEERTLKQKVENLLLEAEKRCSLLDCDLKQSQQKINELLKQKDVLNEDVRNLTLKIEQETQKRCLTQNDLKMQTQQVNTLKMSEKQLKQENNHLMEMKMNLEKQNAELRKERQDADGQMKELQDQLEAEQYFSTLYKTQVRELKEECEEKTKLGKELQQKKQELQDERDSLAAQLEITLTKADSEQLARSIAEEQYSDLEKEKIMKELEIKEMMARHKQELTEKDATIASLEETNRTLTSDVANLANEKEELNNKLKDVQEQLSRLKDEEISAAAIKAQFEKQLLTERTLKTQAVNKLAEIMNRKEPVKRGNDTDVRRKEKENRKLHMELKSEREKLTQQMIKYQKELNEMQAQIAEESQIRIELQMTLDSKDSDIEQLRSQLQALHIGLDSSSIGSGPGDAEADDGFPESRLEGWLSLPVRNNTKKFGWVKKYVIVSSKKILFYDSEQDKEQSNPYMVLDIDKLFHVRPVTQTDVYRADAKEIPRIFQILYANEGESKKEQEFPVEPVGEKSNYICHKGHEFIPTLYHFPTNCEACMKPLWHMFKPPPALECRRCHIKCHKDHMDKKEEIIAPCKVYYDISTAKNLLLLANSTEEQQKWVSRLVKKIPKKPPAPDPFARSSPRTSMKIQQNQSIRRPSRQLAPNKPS
CYP2C9, sequence (P11712 whole entry): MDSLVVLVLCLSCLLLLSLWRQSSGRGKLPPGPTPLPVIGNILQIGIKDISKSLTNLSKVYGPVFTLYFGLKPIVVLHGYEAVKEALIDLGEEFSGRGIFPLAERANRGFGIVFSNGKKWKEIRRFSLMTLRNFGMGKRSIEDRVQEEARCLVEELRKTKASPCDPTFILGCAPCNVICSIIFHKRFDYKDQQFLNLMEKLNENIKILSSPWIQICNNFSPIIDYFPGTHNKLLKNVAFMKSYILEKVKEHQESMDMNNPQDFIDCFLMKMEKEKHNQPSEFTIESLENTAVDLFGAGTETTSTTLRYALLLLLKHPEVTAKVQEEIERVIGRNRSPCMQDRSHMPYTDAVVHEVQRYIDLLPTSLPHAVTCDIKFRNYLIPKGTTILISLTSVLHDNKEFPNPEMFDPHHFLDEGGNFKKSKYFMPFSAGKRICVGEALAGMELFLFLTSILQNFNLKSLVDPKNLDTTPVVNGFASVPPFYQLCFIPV
CYP2D6, sequence (P10635 whole entry): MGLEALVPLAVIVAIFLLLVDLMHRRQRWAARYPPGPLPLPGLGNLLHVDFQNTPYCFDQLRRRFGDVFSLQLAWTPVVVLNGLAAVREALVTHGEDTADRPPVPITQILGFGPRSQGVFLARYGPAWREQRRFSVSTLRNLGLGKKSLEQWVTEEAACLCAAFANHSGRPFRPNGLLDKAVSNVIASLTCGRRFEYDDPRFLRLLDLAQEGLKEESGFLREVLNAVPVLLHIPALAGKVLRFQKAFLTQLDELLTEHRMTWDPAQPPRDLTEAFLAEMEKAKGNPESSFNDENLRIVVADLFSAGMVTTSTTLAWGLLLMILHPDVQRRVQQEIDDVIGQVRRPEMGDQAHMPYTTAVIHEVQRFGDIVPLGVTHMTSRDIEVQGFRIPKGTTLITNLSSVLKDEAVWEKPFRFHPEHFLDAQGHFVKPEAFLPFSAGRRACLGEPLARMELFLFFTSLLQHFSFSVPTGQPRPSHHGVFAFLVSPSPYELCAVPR
Mitogen-activated protein kinase 10, sequence (P53779 whole entry): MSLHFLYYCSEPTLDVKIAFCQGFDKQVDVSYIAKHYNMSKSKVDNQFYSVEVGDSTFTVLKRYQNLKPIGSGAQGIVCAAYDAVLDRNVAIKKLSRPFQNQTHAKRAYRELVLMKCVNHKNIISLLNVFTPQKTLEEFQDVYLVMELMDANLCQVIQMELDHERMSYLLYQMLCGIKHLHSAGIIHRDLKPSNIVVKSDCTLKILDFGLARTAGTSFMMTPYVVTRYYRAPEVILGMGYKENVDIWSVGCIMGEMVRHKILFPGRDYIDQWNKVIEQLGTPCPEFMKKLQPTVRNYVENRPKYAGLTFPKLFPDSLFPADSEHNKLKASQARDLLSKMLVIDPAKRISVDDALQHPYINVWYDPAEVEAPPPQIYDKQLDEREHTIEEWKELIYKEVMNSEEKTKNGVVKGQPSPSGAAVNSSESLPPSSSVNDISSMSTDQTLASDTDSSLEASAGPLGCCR

IC50 [1] [nM] | IC50 [2] [nM] | half-life [17] [min] | IC50 [18] [nM] | SMILES | other results
> 20000 | 253 |  |  | COc1cccc(CNC(=O)Nc2ccc(-c3cn[nH]c3)cc2)c1OC | 
> 20000 | 751 |  |  | O=C(NCC1CCCCC1)Nc1ccc(-c2cn[nH]c2)cc1 | 
518 | 357 |  |  | COc1ccc(CNC(=O)Nc2ccc(-c3cn[nH]c3)cc2)cc1F | 
> 20000 | 7 |  | > 2700 | O=C(Nc1ccc(-c2cn[nH]c2)cc1)OCc1ccccc1 | 
238 | 2 | > 60 | 40 | CN(C)CCC(NC(=O)Nc1ccc(-c2cn[nH]c2)cc1)c1ccccc1 (stereo not given) | solubility [3]: soluble; bioavailability [4]: 0%; Cmax [5]: 200 nM; AUC [6]: 0.5 µM·h; half-life [7]: 144 min; Vd [8]: 20 L/kg; clearance [9]: 91 mL/min/kg; inhibition at 10 µM [10]: 10%; inhibition at 10 µM [11]: 59%; inhibition at 10 µM [12]: 16%; inhibition at 10 µM [13]: -1%; IC50 [14]: 6 nM
822 | 4 | 14 | 75 | COc1cccc(CN(CCCN2CCCCC2)C(=O)Nc2ccc(-c3cn[nH]c3)cc2)c1 | 
72 | < 1 | > 120 | 8 | COc1cccc(CN(CCN)C(=O)Nc2ccc(-c3cn[nH]c3)cc2)c1 | 
3100 | 88 |  | > 2700 | O=C(NCCc1ccccc1)Nc1ccc(-c2cn[nH]c2)cc1 | 
438 | 1 | > 120 | 48 | O=C(Nc1ccc(-c2cn[nH]c2)cc1)NC(CCO)c1ccccc1 (stereo not given) | 
18400 | 3 | 11 | 67 | COc1cccc(CN(C(=O)Nc2ccc(-c3cn[nH]c3)cc2)C(C)C)c1 | 
10500 | 17 | 21 | 180 | COCCN(Cc1cccc(OC)c1)C(=O)Nc1ccc(-c2cn[nH]c2)cc1 | 
> 20000 | > 20000 |  |  | COc1cccc(CNC(=O)N(CCN2CCCC2)c2ccc(-c3cn[nH]c3)cc2)c1 | 
13500 | 924 |  |  | COc1cccc(OC)c1CNC(=O)Nc1ccc(-c2cn[nH]c2)cc1 | 
> 20000 | 304 |  |  | O=C(Nc1ccccc1)Nc1ccc(-c2cn[nH]c2)cc1 | 

More lines, now with the values behind:

SMILES | IC50 [1] [nM] | IC50 [2] [nM] | half-life [17] [min] | IC50 [18] [nM] | other results
COc1cccc(CN(CCN2CCOCC2)C(=O)Nc2ccc(-c3cn[nH]c3)cc2)c1 | 3820 | 13 | 3 | 138 | solubility [3]: soluble; bioavailability [4]: 4%; Cmax [5]: 1200 nM; AUC [6]: 0.6 µM·h; half-life [7]: 132 min; Vd [8]: 3.5 L/kg; clearance [9]: 63 mL/min/kg; inhibition at 10 µM [10]: 51%; inhibition at 10 µM [11]: 82%; inhibition at 10 µM [12]: 68%; inhibition at 10 µM [13]: -37%; IC50 [14]: 58 nM; IC50 [15]: > 20000 nM; IC50 [16]: > 20000 nM
COc1cccc(CN(CCN2CCCCC2)C(=O)Nc2ccc(-c3cn[nH]c3)cc2)c1 | 338 | 5 | 11 | 17 | solubility [3]: soluble; bioavailability [4]: 0%; Cmax [5]: 530 nM; AUC [6]: 0.4 µM·h; half-life [7]: 60 min; Vd [8]: 4.3 L/kg; clearance [9]: 86 mL/min/kg; inhibition at 10 µM [10]: 61%; inhibition at 10 µM [11]: 87%; inhibition at 10 µM [12]: 56%; inhibition at 10 µM [13]: 18%; IC50 [14]: 14 nM; IC50 [15]: > 20000 nM; IC50 [16]: > 20000 nM
O=C(Nc1ccc(-c2cn[nH]c2)cc1)OCCc1ccccc1 | > 20000 | 55 |  | 2640 | 
COc1cccc(CN(CCCN2CCCC2)C(=O)Nc2ccc(-c3cn[nH]c3)cc2)c1 | 228 | 5 | 59 | 18 | 
COc1ccc(CNC(=O)Nc2ccc(-c3cn[nH]c3)cc2)cc1OC | > 20000 | 425 |  |  | 
COc1cccc(CN(CCO)C(=O)Nc2ccc(-c3cn[nH]c3)cc2OCCO)c1 | 615 | < 1 |  | 220 | 
O=C(Nc1ccc(-c2cn[nH]c2)cc1F)N(CCO)Cc1ccccc1 | 1020 | 14 | > 120 | 33 | 
COc1cccc(CN(C(=O)Nc2ccc(-c3cn[nH]c3)cc2)C2CC2)c1 | 1700 | 1 | 25 | 4 | 
COc1cccc(CNC(=O)N(C)c2ccc(-c3cn[nH]c3)cc2)c1 | > 20000 | 87 |  |  | 
COc1cccc(CNC(=O)N(CCN(C)C)c2ccc(-c3cn[nH]c3)cc2)c1 | 4200 | 2980 |  |  | 
COc1cccc(CN(CCN(C)C)C(=O)Nc2ccc(-c3cn[nH]c3)cc2OCCN(C)C)c1 |  | 170 |  |  | 
COc1cccc(CN(CCN(C)C)C(=O)Nc2ccc(-c3cn[nH]c3)cn2)c1 | 470 | 2 | 17 | 28 | solubility [3]: soluble; inhibition at 10 µM [10]: 8%; inhibition at 10 µM [11]: 51%; inhibition at 10 µM [12]: 5%; inhibition at 10 µM [13]: -21%; IC50 [14]: 10 nM
COc1ccc(OC)c(CNC(=O)Nc2ccc(-c3cn[nH]c3)cc2)c1 | > 20000 | 570 |  |  | 
COc1cc(CNC(=O)Nc2ccc(-c3cn[nH]c3)cc2)cc(OC)c1 | > 20000 | 281 |  |  | 
O=C(CCc1ccccc1)Nc1ccc(-c2cn[nH]c2)cc1 | 266 | 24 |  | 91 | 
O=C(Nc1ccc(-c2cn[nH]c2)cc1)NC(CO)c1ccccc1 (stereo not given) | 389 | 2 | > 120 | 150 | 
CCN(Cc1cccc(OC)c1)C(=O)Nc1ccc(-c2cn[nH]c2)cc1 | 4670 | 1 | 25 | 44 | 
COc1cccc(CN(CCCN2CCOCC2)C(=O)Nc2ccc(-c3cn[nH]c3)cc2)c1 | 724 | 4 | 4 | 84 | 
COc1ccc(CNC(=O)Nc2ccc(-c3cn[nH]c3)cc2)c(OC)c1 | 11200 | 331 |  |  | 
COc1cccc(CNC(=O)N(CCCN(C)C)c2ccc(-c3cn[nH]c3)cc2)c1 | 12000 | 3320 |  |  | 
COc1cccc(CNC(=O)N(CCO)c2ccc(-c3cn[nH]c3)cc2)c1 | > 20000 | 611 |  |  | 
COc1cccc(C(CCO)NC(=O)Nc2ccc(-c3cn[nH]c3)cc2)c1 (stereo not given) | 4870 | 2 | 112 | 40 | solubility [3]: soluble; bioavailability [4]: 4%; Cmax [5]: 12000 nM; AUC [6]: 7.9 µM·h; half-life [7]: 42 min; Vd [8]: 0.25 L/kg; clearance [9]: 5.9 mL/min/kg; inhibition at 10 µM [10]: 37%; inhibition at 10 µM [11]: 37%; inhibition at 10 µM [12]: 67%; inhibition at 10 µM [13]: 3%; IC50 [14]: 11 nM
O=C(Nc1ccc(-c2cn[nH]c2)cc1)N1CCc2ccccc2C1 | 8000 | 280 |  |  | 
O=C(NCCCc1ccccc1)Nc1ccc(-c2cn[nH]c2)cc1 | > 20000 | 1020 |  |  | 
